Activity calls are given as the source filed them. No cut-off for these calls is given here.
Legend:
[1] = tested on: HeLa; experiment: Antiproliferative activity against human HeLa cells at 20 ug/ml after 48 hrs by MTS assay; type: functional, cell-based
Method in brief: (§1)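 Cells seeded at (2−5) × 10^3 per well in 96-well plates and allowed to attach overnight. Medium was then replaced with medium containing test compound by serial dilution from 100 mM DMSO stocks, or 0.1% DMSO, with cisplatin as positive control. Incubation was 48 h at 37 °C in 5% CO2, then MTS was added for 90 min at 37 °C. Absorbance read at 490 nm; triplicate.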

[2] = tested on: MCF7; experiment: Antiproliferative activity against human MCF7 cells at 20 ug/ml after 48 hrs by MTS assay; type: functional, cell-based; method in brief: as §1
[3] = tested on: HeLa; experiment: Induction of autophagy in human HeLa cells assessed as accumulation of membrane vacuoles at 10 uM at 2 hrs by transmission electron microscopic method; type: functional, cell-based
Method in brief: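 HeLa cells treated with 10 μM for 2 h, then washed in PBS, trypsinized and pelleted. Pellets fixed in 4% paraformaldehyde at 4 °C overnight and postfixed in 1% OsO4 in cacodylate buffer for 1 h at RT. They were then dehydrated in ethanol, rinsed in propylene oxide and embedded in Spurr resin. Thin sections examined by TEM.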

[4] = tested on: HeLa; experiment: Induction of autophagy in human HeLa cells assessed as increase in punctate LC3 accumulation at 10 uM after 2 hrs by immunofluorescence method; type: functional, cell-based
Method in brief: (§2)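 They were fixed in 4% paraformaldehyde and permeabilized in Ca/Mg-free PBS with 0.1% Triton X-100 and 0.5% BSA. Staining used anti-LC3 and Alexa Fluor secondaries, with DAPI mounting. LC3 puncta were counted by fluorescence microscopy.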

[5] = tested on: HeLa; experiment: Induction of autophagy in human HeLa cells assessed as increase in punctate LC3 accumulation at 10 uM after 2 hrs in presence of chloroquine by immunofluorescence method; type: functional, cell-based; method in brief: as §2
[6] = tested on: HeLa; experiment: Induction of autophagy in human HeLa cells assessed as effect on ratio of LC3-2 to actin at 1 uM after 2 hrs by immunoblot method relative to control; type: functional
Method in brief: (§3)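 Lysis in Tris-HCl pH 7.4 buffer with EDTA, EGTA, DTT, 1% Triton X-100, 1% SDS and protease inhibitors. SDS-PAGE, PVDF transfer, HRP secondary antibodies, ECL detection. LC3-II band expressed as a ratio to actin.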

[7] = tested on: HeLa; experiment: Induction of autophagy in human HeLa cells assessed as effect on ratio of LC3-2 to actin at 1 uM after 2 hrs in presence of chloroquine by immunoblot method relative to control; type: functional; method in brief: as §3
[8] = tested on: HeLa; experiment: Induction of autophagy in human HeLa cells assessed as effect on ratio of SQSTM1/p62 to actin at 1 uM after 2 hrs by immunoblot method relative to control; type: functional
Method in brief: (§4)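 Lysis used Triton X-100/glycerol buffer: 50 mM Tris-HCl pH 7.4, 4 mM EDTA, 2 mM EGTA, 1 mM DTT, 1% Triton X-100, 1% SDS and protease inhibitors. Lysates were run on SDS-PAGE, blotted to PVDF and detected by HRP secondaries with ECL. p62/actin ratio calculated.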

[9] = tested on: HeLa; experiment: Induction of autophagy in human HeLa cells assessed as effect on ratio of SQSTM1/p62 to actin at 10 uM after 2 hrs by immunoblot method relative to control; type: functional; method in brief: as §4
[10] = tested on: HeLa; experiment: Induction of autophagy in human HeLa cells assessed as effect on ratio of SQSTM1/p62 to actin at 20 uM after 2 hrs by immunoblot method relative to control; type: functional; method in brief: as §4
[11] = tested on: HeLa; experiment: Induction of autophagy in human HeLa cells assessed as effect on ratio of SQSTM1/p62 to actin at 1 uM after 2 hrs in presence of chloroquine by immunoblot method relative to control; type: functional; method in brief: as §4
[12] = tested on: HeLa; experiment: Induction of autophagy in human HeLa cells assessed as effect on ratio of SQSTM1/p62 to actin at 10 uM after 2 hrs in presence of chloroquine by immunoblot method relative to control; type: functional; method in brief: as §4
[13] = tested on: HeLa; experiment: Induction of autophagy in human HeLa cells assessed as effect on ratio of SQSTM1/p62 to actin at 20 uM after 2 hrs in presence of chloroquine by immunoblot method relative to control; type: functional; method in brief: as §4
[14] = tested on: HeLa; experiment: Induction of autophagy in human HeLa cells assessed as effect on ratio of LC3-2 to actin at 10 uM after 2 hrs by immunoblot method relative to control; type: functional; method in brief: as §3
[15] = tested on: HeLa; experiment: Induction of autophagy in human HeLa cells assessed as effect on ratio of LC3-2 to actin at 20 uM after 2 hrs by immunoblot method relative to control; type: functional; method in brief: as §3
[16] = tested on: HeLa; experiment: Induction of autophagy in human HeLa cells assessed as effect on ratio of LC3-2 to actin at 10 uM after 2 hrs in presence of chloroquine by immunoblot method relative to control; type: functional; method in brief: as §3
[17] = tested on: HeLa; experiment: Induction of autophagy in human HeLa cells assessed as effect on ratio of LC3-2 to actin at 20 uM after 2 hrs in presence of chloroquine by immunoblot method relative to control; type: functional; method in brief: as §3
[18] = tested on: HeLa; experiment: Induction of autophagy in human HeLa cells assessed as effect on ratio of SQSTM1/p62 to actin at 15 uM after 2 hrs by immunoblot method relative to control; type: functional; method in brief: as §4

COC(=O)C1=CC(OC)=C(Cl)C(=O)C12OC(=O)c1c(O)cc(C)cc1O2 (stereo not given)
inhibition [1]: inactive | inhibition [2]: inactive

CCCCCCCC1=COC(=O)[C@]12C[C@]1(C(=O)OC)C=C(OC)[C@@]2(Cl)C(=O)[C@]12OC(=O)c1c(O)cc(C)cc1O2
Activity [3]: Active | Activity [4]: Active | Activity [5]: Active | fold change (FC) [6]: 1.03 | fold change (FC) [7]: 10.98 | fold change (FC) [8]: 2.76 | fold change (FC) [9]: 3.61 | fold change (FC) [10]: 2.84 | fold change (FC) [11]: 2.84 | fold change (FC) [12]: 2.19 | fold change (FC) [13]: 1.94 | fold change (FC) [14]: 0.79 | fold change (FC) [15]: 2.9 | fold change (FC) [16]: 12.53 | fold change (FC) [17]: 10.86

C=C(C(=O)O)[C@@H](CCCCCCCC)C(=O)O
inhibition [1]: inactive | inhibition [2]: inactive

CCN(CC)CCCC(C)Nc1ccnc2cc(Cl)ccc12 (stereo not given) [CHLOROQUINE]
fold change (FC) [18]: 1.8
